Measured values as given in ChEMBL document CHEMBL1132613 (J Med Chem, 1999).
Several values for one entry are separate records, joined by “and”; a condition that tells them apart may be missing. Equal values may be shown once.

Key:
[1] = molecular target: T1, 5-hydroxytryptamine receptor 1A (Rattus norvegicus, UniProt P19327); assay: Compound was tested for the displacement of [3H]-8-OH- DPAT from rat brain 5-hydroxytryptamine 1A receptor
T1 sequence (P19327 whole entry): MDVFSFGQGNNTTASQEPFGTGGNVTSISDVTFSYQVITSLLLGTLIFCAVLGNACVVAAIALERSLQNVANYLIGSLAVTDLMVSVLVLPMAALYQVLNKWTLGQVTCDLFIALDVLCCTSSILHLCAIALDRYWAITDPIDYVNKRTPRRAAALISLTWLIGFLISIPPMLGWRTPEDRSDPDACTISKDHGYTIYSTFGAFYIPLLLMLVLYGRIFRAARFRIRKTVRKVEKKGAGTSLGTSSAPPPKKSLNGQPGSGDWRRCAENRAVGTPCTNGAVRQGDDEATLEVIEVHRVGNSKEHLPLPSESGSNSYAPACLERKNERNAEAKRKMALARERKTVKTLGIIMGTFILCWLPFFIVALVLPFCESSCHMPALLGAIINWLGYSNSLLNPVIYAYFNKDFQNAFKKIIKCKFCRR
Outline: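 Pooled rat hippocampal membranes were preincubated at 37 °C. Buffer was 50 mM Tris HCl pH 7.4 with 0.5 mM Na2EDTA, 10 mM MgCl2, 0.1% Na ascorbate and pargyline. 200–400 μg protein was incubated with [3H]-8-OH-DPAT for 15 min at 37 °C, then GF/C filtered and scintillation counted. Nonspecific binding was defined with 10 μM 5-HT. Triplicate tubes.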

[2] = tested on: Rattus norvegicus; assay: Drug Discrimination in […] trained rats at 0.5 mg/kg dose; format: functional
Outline: (§1)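 Male Sprague–Dawley rats (200–220 g) in a two-lever, FR50 food-reinforced task. Rats were trained to discriminate saline from LSD tartrate (0.08 mg/kg), DOI HCl (0.4 mg/kg) or LY293284 (0.025 mg/kg) in 15-min sessions. %SDL is the share of rats making over 80% of presses on the drug lever. %D is the share failing to make 50 presses within 15 min. ED50 by Litchfield–Wilcoxon log-probit.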

[3] = tested on: Rattus norvegicus; assay: Drug Discrimination in […] trained rats at 1.0 mg/kg dose; format: functional; outline: as §1
[4] = tested on: Rattus norvegicus; assay: Drug Discrimination in […] trained rats at 2.0 mg/kg dose; format: functional; outline: as §1
[5] = tested on: Rattus norvegicus; assay: Drug Discrimination in […] trained rats at 4.0 mg/kg dose; format: functional; outline: as §1
[6] = tested on: Rattus norvegicus; assay: Drug Discrimination in […] trained rats at 8.0 mg/kg dose; format: functional; outline: as §1
[7] = tested on: Rattus norvegicus; assay: Percentage of animals failing to emit 50 lever presses within 15 min in rats at 2.0 mg/kg dose; format: functional
Outline: (§2)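 Two-lever drug discrimination in male Sprague–Dawley rats (200–220 g at start), trained against saline on LSD tartrate (0.08 mg/kg), DOI HCl (0.4 mg/kg) or LY293284 (0.025 mg/kg). FR50 food-pellet reinforcement, levers counterbalanced, 15-min sessions at 22–24 °C. %D is the share of tested rats not completing 50 lever presses within 15 min.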

[8] = tested on: Rattus norvegicus; assay: Percentage of animals failing to emit 50 lever presses within 15 min in rats at 4.0 mg/kg dose; format: functional; outline: as §2
[9] = tested on: Rattus norvegicus; assay: Percentage of animals failing to emit 50 lever presses within 15 min in rats at 8.0 mg/kg dose; format: functional; outline: as §2
[10] = tested on: Rattus norvegicus; assay: Percentage of animals failing to emit 50 lever presses within 15 min in rats at 1.0 mg/kg dose; format: functional; outline: as §2
[11] = tested on: Rattus norvegicus; assay: Percentage of animals emitting >80% of lever presses in rats at 1.0 mg/kg dose; format: functional; outline: as §1
[12] = tested on: Rattus norvegicus; assay: Percentage of animals emitting >80% of lever presses in rats at 2.0 mg/kg dose; format: functional; outline: as §1
[13] = tested on: Rattus norvegicus; assay: Percentage of animals emitting >80% of lever presses in rats at 4.0 mg/kg dose; format: functional; outline: as §1
[14] = tested on: Rattus norvegicus; assay: Percentage of animals emitting >80% of lever presses in rats at 8.0 mg/kg dose; format: functional; outline: as §1
[15] = molecular target: 5-hydroxytryptamine receptor 2A (Homo sapiens, UniProt P28223)
5-hydroxytryptamine receptor 2A, sequence (P28223 whole entry): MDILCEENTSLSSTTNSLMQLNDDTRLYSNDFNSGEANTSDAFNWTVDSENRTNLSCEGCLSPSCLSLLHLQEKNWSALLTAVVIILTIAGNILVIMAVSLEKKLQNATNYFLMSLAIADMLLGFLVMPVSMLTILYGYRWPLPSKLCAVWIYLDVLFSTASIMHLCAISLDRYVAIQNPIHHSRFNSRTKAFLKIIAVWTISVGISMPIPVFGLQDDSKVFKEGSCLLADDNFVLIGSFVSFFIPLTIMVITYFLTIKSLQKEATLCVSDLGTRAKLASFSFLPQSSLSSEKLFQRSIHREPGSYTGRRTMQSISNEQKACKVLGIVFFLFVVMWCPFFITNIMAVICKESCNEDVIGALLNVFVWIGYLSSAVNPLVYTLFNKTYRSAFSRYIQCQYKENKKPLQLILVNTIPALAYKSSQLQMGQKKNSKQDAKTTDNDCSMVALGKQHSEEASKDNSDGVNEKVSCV

[16] = molecular target: 5-hydroxytryptamine receptor 2A (Rattus norvegicus) (UniProt P14842); assay: Efficacy against 5-hydroxytryptamine 2A receptor; format: functional
5-hydroxytryptamine receptor 2A (Rattus norvegicus), sequence (P14842 whole entry): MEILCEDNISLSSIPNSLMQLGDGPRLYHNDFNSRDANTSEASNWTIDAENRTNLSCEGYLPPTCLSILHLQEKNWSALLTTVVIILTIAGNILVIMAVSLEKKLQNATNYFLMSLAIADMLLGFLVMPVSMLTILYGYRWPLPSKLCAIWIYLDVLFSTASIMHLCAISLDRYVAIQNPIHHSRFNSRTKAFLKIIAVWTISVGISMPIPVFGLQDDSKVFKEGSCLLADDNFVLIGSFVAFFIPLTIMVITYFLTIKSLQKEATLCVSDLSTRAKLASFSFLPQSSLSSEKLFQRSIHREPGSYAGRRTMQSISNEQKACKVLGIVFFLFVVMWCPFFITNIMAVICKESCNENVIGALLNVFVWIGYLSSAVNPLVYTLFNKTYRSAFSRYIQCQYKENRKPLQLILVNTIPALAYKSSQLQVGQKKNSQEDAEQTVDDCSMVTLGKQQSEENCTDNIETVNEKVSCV

[17] = tested on: Rattus norvegicus; assay: Percentage of animals failing to emit 50 lever presses within 15 min in at 0.01 mg/kg dose; format: functional; outline: as §2
[18] = tested on: Rattus norvegicus; assay: Percentage of animals failing to emit 50 lever presses within 15 min in rats at 0.02 mg/kg dose; format: functional; outline: as §2
[19] = tested on: Rattus norvegicus; assay: Percentage of animals failing to emit 50 lever presses within 15 min in rats at 0.04 mg/kg dose; format: functional; outline: as §2
[20] = tested on: Rattus norvegicus; assay: Percentage of animals failing to emit 50 lever presses within 15 min in rats at 0.08 mg/kg dose; format: functional; outline: as §2
[21] = tested on: Rattus norvegicus; assay: Percentage of animals emitting >80% of lever presses in rats at 0.01 mg/kg dose; format: functional; outline: as §1
[22] = tested on: Rattus norvegicus; assay: Percentage of animals emitting >80% of lever presses in rats at 0.02 mg/kg dose; format: functional; outline: as §1
[23] = tested on: Rattus norvegicus; assay: Percentage of animals emitting >80% of lever presses in rats at 0.04 mg/kg dose; format: functional; outline: as §1
[24] = tested on: Rattus norvegicus; assay: Percentage of animals emitting >80% of lever presses in rats at 0.08 mg/kg dose; format: functional; outline: as §1

SMILES: CN(C)CCc1c[nH]c2ccccc12
- Ki [1]: 259 nM
- D [2]: 0%
- SDL [2]: 0%
- D [3]: 11%
- SDL [3]: 20%
- D [4]: 20%
- SDL [4]: 37.5%
- D [5]: 20%
- SDL [5]: 62.5%
- D [6]: 80%
- SDL [6]: 100%
- D [7]: 18%
- D [8]: 23%
- D [9]: 37%
- D [10]: 0%
- SDL [11]: 37%
- SDL [12]: 22%
- SDL [13]: 40%
- SDL [14]: 83%
- Ki [15]: 65 nM

SMILES: CCN(CC)C(=O)[C@@H]1C=C2c3cccc4[nH]cc(c34)C[C@H]2N(C)C1 [LYSERGIDE]
- ED50 [16]: 0.037 µmol.kg-1 and 0.016 mg/kg
- D [17]: 0%
- D [18]: 7%
- D [19]: 0%
- D [20]: 0%
- SDL [21]: 31%
- SDL [22]: 62%
- SDL [23]: 81%
- SDL [24]: 100%
